Screening results from PubChem BioAssay.
SKKanGAS inh: S. pyogenes SKKanGAS growth inhibitors in kanamycin, primary screen, streptokinase expression inhibitor project, SKKanGAS strain, BacTiter-Glo luminescence. inhibition, % at 7.5 µM. AID 1662, 2009. 6 h. actives 1.3% (n = 300,000);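 active = mean replicate score, as percent of positive control median, at least 50; inconclusive = mean below 50 but one replicate at or above 50; inactive = mean and every replicate below 50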;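 note: strain carries kanamycin resistance gene driven by streptokinase promoter and grows in 40 µg/ml kanamycin; loss of luminescence reflects streptokinase promoter inhibition or plain growth inhibition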
L major viab: Leishmania major promastigote growth inhibition, primary screen. Leishmania major promastigotes, resazurin fluorescence viability. inhibition, % at 10 µM. actives 9% (n = 200,000). AID 1063, 2008; in the data active = inhibition above about 50%;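 note: promastigotes grown with compound for 44 hours at 28 °C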
T cruzi inh: inhibitors of intracellular T. cruzi growth, primary screen, luminescence, NIH3T3 host cells; T. cruzi beta-gal in NIH3T3, 90 h; inhibition, % (test concentration not listed); actives 1.4% (n = 300,000); AID 1885, 2009;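 active = mean inhibition across valid replicates above about 55%, limit read from the data; inconclusive = mean below that limit but half or more replicates reach it; inactive = mean below it, under half of replicates reach it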;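 note: signal also drops with host cell toxicity which is not excluded here; higher percent means less beta-gal luminescence so fewer parasites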
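Assay system: NIH/3T3 host cells with β-galactosidase reporter T. cruzi; input: 5,000 host fibroblasts per well; compound: single 50 nL compound addition per well in DMSO; timing: ≥90 h infection period, 3 h prior cell attachment; measured by: GalScreen β-gal luminescence, detergent lysis, 60 min; evaluation: percent inhibition of parasite-derived β-gal signal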
Beta cell apopt: inhibitors of cytokine-induced beta cell apoptosis, primary screen, luminescence | INS-1E cytokine-induced death, ATP luminescence, 48 h; percent of positive-control rescue, neutral wells zero | protection from apoptosis, % (test concentration not listed) | actives 0.8% (n = 300,000);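 active = Every replicate reaches about 75%, or at least half do and their mean reaches it too, limit read from the data; inconclusive = At least half of replicates reach the limit but their mean does not; inactive = Under half of replicates reach the limit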;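 note: higher means more ATP so stronger rescue from cytokine killing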
Mdm2-MdmX inh: inhibitors of human Mdm2-MdmX association, primary screen, cell-based, luminescence, split luciferase, SaOS-2, uHTS. Protein Mdm4 (Homo sapiens) + E3 ubiquitin-protein ligase Mdm2 (Homo sapiens), …. SaOS-2 split-luciferase Mdm2/MdmX complementation. inhibition, % at 8 µM. actives 3% (n = 330,000). AID 485346, 2010;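 active = inhibition of at least 50% at 8 µM in the primary screen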
Target sequence (O15151 whole entry, looked up): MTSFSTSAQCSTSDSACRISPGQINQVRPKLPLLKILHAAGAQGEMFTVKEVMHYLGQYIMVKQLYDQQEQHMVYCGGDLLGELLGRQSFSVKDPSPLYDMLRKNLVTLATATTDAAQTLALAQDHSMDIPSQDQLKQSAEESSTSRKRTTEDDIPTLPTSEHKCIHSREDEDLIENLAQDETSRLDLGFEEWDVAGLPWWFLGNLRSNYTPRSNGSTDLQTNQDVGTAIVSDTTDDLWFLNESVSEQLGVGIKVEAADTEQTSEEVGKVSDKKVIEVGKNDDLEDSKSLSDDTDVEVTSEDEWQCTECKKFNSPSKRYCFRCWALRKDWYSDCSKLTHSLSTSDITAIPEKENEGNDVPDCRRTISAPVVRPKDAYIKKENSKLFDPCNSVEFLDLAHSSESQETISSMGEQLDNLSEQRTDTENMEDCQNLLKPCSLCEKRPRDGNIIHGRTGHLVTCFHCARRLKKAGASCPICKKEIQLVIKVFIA
Target sequence (Q00987 whole entry, looked up): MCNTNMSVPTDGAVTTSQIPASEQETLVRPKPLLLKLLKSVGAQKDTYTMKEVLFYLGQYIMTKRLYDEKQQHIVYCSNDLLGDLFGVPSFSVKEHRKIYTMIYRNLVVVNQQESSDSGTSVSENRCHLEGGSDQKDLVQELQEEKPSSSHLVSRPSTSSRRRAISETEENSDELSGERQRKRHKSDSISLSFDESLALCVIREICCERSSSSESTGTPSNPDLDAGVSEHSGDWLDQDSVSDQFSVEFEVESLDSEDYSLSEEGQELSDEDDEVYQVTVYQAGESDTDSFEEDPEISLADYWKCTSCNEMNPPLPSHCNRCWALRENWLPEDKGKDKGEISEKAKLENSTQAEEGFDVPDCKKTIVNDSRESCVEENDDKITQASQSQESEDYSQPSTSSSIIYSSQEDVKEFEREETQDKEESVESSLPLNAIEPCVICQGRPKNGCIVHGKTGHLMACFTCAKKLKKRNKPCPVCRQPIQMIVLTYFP
CSC inhib: cancer stem cell viability inhibitors, primary screen, luminescence | cancer stem cell-like cells viability | inhibition, % at 7.5 µM | actives 1.1% (n = 300,000) | AID 2717, 2010; in the data active = inhibition above about 75%; inconclusive = no clear call, values can overlap the other calls; tested in HMLE shEcad cells
Of the large screens only hits and unclear results are named; the others gave an inactive call. Rows were chosen to be rich in hits. Some 9.4% of all compounds tested hit in one or more screens of this group.

COc1ccc(N2CCN(C(CNS(=O)(=O)c3cccs3)c3cccnc3)CC2)cc1 (stereo unspecified)	L major viab 97.8
Brc1cc(-c2ccccc2)nc(-c2ccccc2)n1	SKKanGAS inh 51.1 (no result: L major viab)
C/C(=N\NC(=O)COc1ccc(C(C)(C)C)cc1)c1ccc(N2CCOCC2)cc1	L major viab 74
O=C1CC(/C=C/c2ccccc2)=Nc2ccccc2N1	L major viab 83.7
O=C(CN1CCN(c2cccc(Cl)c2)CC1)Nc1ccc([N+](=O)[O-])cc1C(=O)Nc1ccccc1F	T cruzi inh 65
CCCCCCCCCCCCCCCCn1cc[n+](CC(C)=O)c1	L major viab 100 (no result: SKKanGAS inh, T cruzi inh, Beta cell apopt, Mdm2-MdmX inh, CSC inhib)
CCn1c(SCC(=O)c2c[nH]c3ccccc23)nc2cc(S(=O)(=O)N3CCOCC3)ccc21	L major viab 66
COC(=O)CSc1nnc(NC(=O)/C=C\c2ccc3c(c2)OCO3)s1	L major viab 100
Fc1cccc(C2NN=C(c3ccccc3)S2)c1 (stereo unspecified)	none
S=c1[nH]c2ccc3ccccc3c2[nH]1	none
CC(=O)c1cccc(NS(=O)(=O)c2ccc(-c3cnc(C4CC4)o3)cc2)c1	none (no result: L major viab)
Cc1ccccc1NC(=S)NC(C)CCc1ccccc1 (stereo unspecified)	L major viab 62
CCN(CC)S(=O)(=O)c1cc(C)ccc1NC(=S)Nc1cccnc1	Beta cell apopt 82
CCOC(=O)C1=C(C)NC(C)=C(C(=O)OCC)C1C(=O)OCC(=O)N(C)C1CCS(=O)(=O)C1 (stereo unspecified)	none
CCN1c2ccccc2NC2N=C(OC)C(c3ccccc3)C21 (stereo unspecified)	Beta cell apopt 111
CC(C)Oc1ccc(C(=O)Nc2ccc(Cl)c(S(=O)(=O)Nc3ccc(Cl)cc3)c2)cc1	SKKanGAS inh 110
CC(C)Cn1c2c(c(O)c(C(=O)Nc3ccc(F)cc3)c1=O)CCCC2	none
Cc1cc(Cl)ccc1NC(=O)CCN1C(=O)NC(C)(C)C1=O	none (no result: SKKanGAS inh, L major viab, T cruzi inh)
O=C(c1c[nH]c(C(=O)N2CCN(c3ccccc3F)CC2)c1)c1cccc(Cl)c1Cl	T cruzi inh 60 (no result: Beta cell apopt, Mdm2-MdmX inh, CSC inhib)
CN(C)c1ccnc(-n2cccc2/C=N/OCc2ccccc2)c1C#N	none
CCOC(=O)C1(Cc2cccc(OC)c2)CCN(Cc2cccnc2)CC1	L major viab 55.1 (no result: Beta cell apopt)
O=C(CN1C(=O)c2ccccc2S1(=O)=O)NCc1ccco1	none
N/C(=N/OC(=O)c1ccc(Cl)cc1)c1ncc([N+](=O)[O-])s1	none (no result: L major viab)
CCC(C)NCCOCCOc1ccc(F)cc1 (stereo unspecified)	L major viab 95, T cruzi inh 55
CCS(=O)(=O)NCC(c1cccnc1)N1CCN(c2ccc(F)cc2)CC1 (stereo unspecified)	L major viab 69
CCCSC1=C(C#N)C2(CCCCC2)C(C#N)=C(N)N1	none
S=c1[nH]nc(-c2cc(-c3ccsc3)n[nH]2)n1-c1cccc2ccccc12	L major viab 74.6
S=C1NC(C23CC4CC(CC(C4)C2)C3)=CC(c2ccc3c(c2)OCO3)N1 (stereo unspecified)	SKKanGAS inh 58, T cruzi inh 70
C#CCOCCOCCOCCNc1nc(N2CCN(C(=O)CCCCCCCCCCNC(=O)[C@H](CCCCN)n3cc(C[C@@H](C)CC)nn3)CC2)nc(N2CCN(C(=O)CCCCCCCCCCNC(=O)[C@H](CCCN=C(N)N)n3cc(C[C@@H](C)CC)nn3)CC2)n1	Beta cell apopt 99, CSC inhib 102 (no result: SKKanGAS inh, L major viab, T cruzi inh)
O=c1[nH]c(C2CCCN(S(=O)(=O)c3ccccc3F)C2)nc2c1nnn2Cc1ccccc1Cl (stereo unspecified)	none (no result: L major viab)
O=C(Nc1ccc(F)cc1)c1ccccc1Oc1ccc(C(F)(F)F)cc1[N+](=O)[O-]	L major viab 97
CC1(C)Cc2c(sc(NC(=O)COc3ccc(Cl)cc3)c2C(N)=O)C(C)(C)N1	none (no result: L major viab)
Cc1cc(Oc2cnn(C(C)(C)C)c(=O)c2Cl)cc(C(C)C)c1	SKKanGAS inh 59
CC(C)(C)[C@@H]1CCC(=O)N(CC[C@H](Sc2ccc(Br)cc2)c2ccccc2)CC1	CSC inhib 108 (no result: SKKanGAS inh, L major viab, T cruzi inh)
O=C1CC[C@H](OCc2ccccc2)CCN1[C@H](CSc1ccccc1)Cc1ccccc1	none (no result: L major viab)
O=C(COc1ccc(Br)cc1)NNC(=O)c1ccc(-n2cncn2)c([N+](=O)[O-])c1	none (no result: SKKanGAS inh, L major viab, T cruzi inh, CSC inhib)
O=C(N/C(=C/c1ccco1)C(=O)N1CCOCC1)c1ccccc1Br	none (no result: L major viab, Beta cell apopt)
COCCCNCCOCCOc1ccc(C)cc1Br	L major viab 90.3
CCCCC(c1nnnn1C(C)C)N1CCN(C(=O)c2ccco2)CC1 (stereo unspecified)	none (no result: L major viab)
Cc1ccc(NC(=O)/C=C2\NC(=O)CS2)cc1	none (no result: L major viab)
O=C(N/N=C/c1cn(-c2cccs2)nc1-c1ccccc1)c1ccccc1Br	CSC inhib 83
Clc1ccc2nc(-c3ccncc3)cc(-c3ccccc3)c2c1	none
C=CCC1(CC=C)CCCN1C(=O)c1cc(COc2ccc(F)c(F)c2)on1	none (no result: L major viab)
CCOC(=O)c1ccc(N2NC(=O)/C(=C/c3ccc(OC(=O)c4ccco4)c(OC)c3)C2=O)cc1	L major viab 61
O=C(Nc1cccc(F)c1)c1ccccc1	none
N#Cc1cc2ccccc2nc1SCC(=O)Nc1ccc(S(=O)(=O)N2CCCC2)cc1	L major viab 96.3, T cruzi inh 56.3
Cc1ccc2c(c1)c1c(n2CC(O)Cn2c(C)nc3ccccc32)C(=O)CCC1 (stereo unspecified)	none (no result: Beta cell apopt)
O=c1cc(O)c2ccccc2n1Cc1ccccc1	none
O=C(c1ccccc1SCc1ccc(F)cc1)N1CCOCC1	none
CC(C)CNC(=O)c1cccc(NC(=O)c2ccco2)c1	L major viab 79 (no result: Beta cell apopt, CSC inhib)
O=C(NC1CCCC1)C1CCN(C(=O)c2cc(Cl)ccc2Cl)CC1	none (no result: SKKanGAS inh, L major viab)
CCCOc1ccc(-c2nc(C#N)c(NCC3CCCO3)o2)cc1 (stereo unspecified)	L major viab 92
CCC(CC)c1nn2c(N)c(/C=C3\C(C)=Nc4ccccc43)c(=O)nc2s1	SKKanGAS inh 62.4 (no result: L major viab)
Cc1ccc(-c2[nH]c3ccccc3c2SCCNC(=O)c2ccc(S(=O)(=O)N3CCOCC3)cc2)cc1	L major viab 99
CCc1ccc(C2NC(=S)NC3=C2C(=O)N(c2ccccc2OC)C(c2ccc(CC)cc2)N3)cc1 (stereo unspecified)	none (no result: CSC inhib)
CN1CCN(Cc2nc3ccccc3c(=O)n2CC#N)CC1	none
Cc1ncc2c(n1)-c1cc(F)ccc1SC2	T cruzi inh inconclusive (no result: L major viab)
Cc1cc(N/N=C/c2ccncc2)c([N+](=O)[O-])cc1[N+](=O)[O-]	none (no result: L major viab)
CCN(Cc1ccc(NC(C)=O)cc1)CC1CCCN(CCc2cccc(OC)c2)C1 (stereo unspecified)	T cruzi inh inconclusive (no result: L major viab)
CCOC(=O)N1CCN(C(=O)c2cc3c(-c4cccc(OC)c4)nn(C)c3s2)CC1	none (no result: L major viab)
Cc1cc(C)c(S(=O)(=O)N2CCCOC2CNC(=O)C(=O)NCCc2c[nH]c3ccccc23)c(C)c1 (stereo unspecified)	L major viab 93
